pIC50: −log10 of the molar value. Calls of active or inactive are those of the source. The rule behind the calls is not given here.
How the values were obtained:
[1] = system: HeLa; test: Induction of cell cycle arrest in human HeLa cells assessed as accumulation in G2/M phase after 24 hrs by propidium iodide staining-based flow cytometric analysis; format: functional
[2] = target: T1, Aurora kinase A (Homo sapiens) (UniProt O14965); test: Inhibition of Aurora kinase A in human HeLa cells assessed as reduction in phosphorylation at Thr288 residue incubated for 24 hrs by western blot analysis; format: cell-based
T1 sequence (whole entry): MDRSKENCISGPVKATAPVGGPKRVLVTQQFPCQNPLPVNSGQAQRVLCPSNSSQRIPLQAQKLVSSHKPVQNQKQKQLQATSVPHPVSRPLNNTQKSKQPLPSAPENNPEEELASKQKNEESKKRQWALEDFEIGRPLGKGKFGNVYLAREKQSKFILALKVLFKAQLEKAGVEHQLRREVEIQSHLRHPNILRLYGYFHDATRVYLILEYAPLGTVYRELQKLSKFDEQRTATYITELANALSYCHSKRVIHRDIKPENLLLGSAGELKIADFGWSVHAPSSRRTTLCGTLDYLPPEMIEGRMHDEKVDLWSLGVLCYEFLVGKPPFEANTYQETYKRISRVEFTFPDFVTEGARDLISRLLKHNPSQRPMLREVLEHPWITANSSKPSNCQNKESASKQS
In short: (§1)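 HeLa cells treated 24 h at 0, 1, 5 or 10 µM. Lysates quantified by BCA; 20–30 µg protein run on 12% SDS-PAGE, transferred to PVDF. Blocked 2 h in 5% milk/TBST. Primary antibodies (1:500–1:1000) overnight at 4 °C against p-Aurora A Thr288, p-Aurora B Thr232, total Aurora A/B, cyclin B1 and cdc2. Secondary at 1:5000–1:10,000; β-actin loading control.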

[3] = system: HeLa; test: Induction of cell cycle arrest in human HeLa cells assessed as decrease in cyclin B1 expression level at 1 to 10 uM incubated for 24 hrs by Western blot analysis; format: functional, cell-based; in short: as §1
[4] = system: U-87 MG; test: Antiproliferative activity against human U87 cells assessed as cell growth inhibition after 72 hrs by MTT assay; format: functional, cell-based, U-87MG ATCC
In short: (§2)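 Cells seeded at 5 × 10^3 cells/well in medium with 10% FBS for 24 h at 37 °C, 5% CO2. Compounds diluted in culture medium to various concentrations, 72 h exposure. MTT (5 mg/mL stock in serum-free medium) for 4 h, formazan dissolved in DMSO, absorbance at 490 nm. IC50 from log plot of percent of control versus concentration; triplicate.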

[5] = system: HeLa; test: Induction of cell cycle arrest in human HeLa cells assessed as decrease in cdc2 expression level at 1 to 10 uM incubated for 24 hrs by Western blot analysis; format: functional, cell-based; in short: as §1
[6] = system: HeLa; test: Antiproliferative activity against human HeLa cells assessed as cell growth inhibition after 72 hrs by MTT assay; format: functional, cell-based; in short: as §2
[7] = system: LoVo; test: Antiproliferative activity against human LoVo cells assessed as cell growth inhibition after 72 hrs by MTT assay; format: functional, cell-based; in short: as §2
[8] = target: T2, Aurora kinase B (Homo sapiens, UniProt Q96GD4); test: Inhibition of Aurora kinase B (unknown origin) incubated for 30 mins by Kinase Glo luminescent assay
[9] = system: HepG2; test: Antiproliferative activity against human HepG2 cells assessed as cell growth inhibition after 72 hrs by MTT assay; format: functional, cell-based; settings: HepG2, 72 h; in short: as §2
[10] = target: T2, Aurora kinase B; test: Inhibition of Aurora kinase B in human HeLa cells assessed as reduction in phosphorylation at Thr232 residue incubated for 24 hrs by western blot analysis; format: cell-based; in short: as §1
[11] = system: HeLa; test: Induction of cell cycle arrest in human HeLa cells assessed as accumulation in G2/M phase at 1 uM after 24 hrs by propidium iodide staining-based flow cytometric analysis (reference value: 10.5%); format: functional
[12] = system: HeLa; test: Induction of cell cycle arrest in human HeLa cells assessed as accumulation in G2/M phase at 5 uM after 24 hrs by propidium iodide staining-based flow cytometric analysis (reference value: 10.5%); format: functional
[13] = system: HeLa; test: Induction of cell cycle arrest in human HeLa cells assessed as accumulation in G2/M phase at 10 uM after 24 hrs by propidium iodide staining-based flow cytometric analysis (reference value: 10.5%); format: functional
[14] = target: T3, Aurora kinase A (Homo sapiens, UniProt O14965); test: Inhibition of Aurora kinase A (unknown origin) incubated for 30 mins by Kinase Glo luminescent assay
T3 sequence (O14965 whole entry): T1 sequence (whole entry)

[15] = target: T2, Aurora kinase B; test: Inhibition of Aurora B in human B-NHL cells assessed as inhibition of histone H3 phosphorylation on Ser10 by immunoblotting analysis; format: cell-based

T2 sequence (Q96GD4 whole entry): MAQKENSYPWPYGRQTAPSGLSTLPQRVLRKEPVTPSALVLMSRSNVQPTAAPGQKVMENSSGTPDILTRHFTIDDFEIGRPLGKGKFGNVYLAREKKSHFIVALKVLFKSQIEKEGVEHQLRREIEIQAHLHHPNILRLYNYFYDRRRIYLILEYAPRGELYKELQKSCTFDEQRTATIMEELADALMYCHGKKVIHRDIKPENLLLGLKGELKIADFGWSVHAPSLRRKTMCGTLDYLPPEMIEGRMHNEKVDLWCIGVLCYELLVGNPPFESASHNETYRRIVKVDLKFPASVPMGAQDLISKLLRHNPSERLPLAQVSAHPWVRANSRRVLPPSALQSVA

| SMILES | pIC50 [4] | pIC50 [6] | pIC50 [7] | pIC50 [8] | pIC50 [9] | pIC50 [14] | also measured |
| --- | --- | --- | --- | --- | --- | --- | --- |
| Cn1cc(-c2cnc(N)c(Oc3ccc(C(=O)Nc4cccc(Cl)c4)cc3)n2)cn1 | 4.66 | 5.35 | 4.61 | 6.57 | 4.67 | 6.18 |  |
| Cn1cc(-c2cnc(N)c(NCc3ccc(C(=O)Nc4ccc(Cl)cc4)cc3)n2)cn1 | < 4.00 | 4.38 | 4.36 |  | 4.70 |  |  |
| Cc1noc(C)c1-c1cnc(N)c(Oc2ccc(C(=O)N3CCOCC3)cc2)n1 | 4.57 | 4.85 | 4.99 | 6.44 | 4.81 | 6.76 |  |
| Cn1cc(-c2cnc(N)c(Oc3ccc(C(=O)Nc4ccc(Cl)cc4)cc3)n2)cn1 | 4.45 | 5.46 | 5.51 | 6.76 | 4.92 | 6.72 |  |
| Cn1cc(-c2cnc(N)c(Oc3ccc(C(=O)Nc4cccc(Cl)n4)cc3)n2)cn1 | 4.26 | 4.42 | 4.31 |  | 4.35 |  |  |
| Cc1noc(C)c1-c1cnc(N)c(NCc2ccc(C(=O)Nc3ccc(Cl)cc3)cc2)n1 | < 4.00 | < 4.00 | < 4.00 |  | < 4.00 |  |  |
| CCCNC(=O)c1ccc(Oc2nc(-c3c(C)noc3C)cnc2N)cc1 | 4.32 | 4.49 | 4.76 |  | 5.16 |  |  |
| Cc1noc(C)c1-c1cnc(N)c(Oc2ccc(C(=O)Nc3cc(Cl)ccn3)cc2)n1 | 4.15 | 4.42 | < 4.00 |  | < 4.00 |  |  |
| Cc1noc(C)c1-c1cnc(N)c(Oc2ccc(C(=O)Nc3cccc(Cl)n3)cc2)n1 | 4.19 | 4.59 | 4.41 |  | 4.45 |  |  |
| Cc1cc(Nc2cc(N3CCN(C)CC3)nc(Sc3ccc(NC(=O)C4CC4)cc3)n2)n[nH]1 [TOZASERTIB] | 4.84 | 5.02 | 4.87 |  | 4.89 |  | Activity [13]: 36% |
| Cc1noc(C)c1-c1cnc(N)c(Oc2ccc(C(=O)N3CCN(C)CC3)cc2)n1 | 4.67 | 5.10 | 5.11 | 6.72 | 4.75 | 6.84 |  |
| Cc1noc(C)c1-c1cnc(N)c(Oc2ccc(C(=O)NC3CCCCC3)cc2)n1 | 4.39 | 4.58 | 4.67 | 6.49 | 5.27 | 6.64 |  |
| O=C(Nc1c[nH]nc1-c1nc2ccc(CN3CCOCC3)cc2[nH]1)NC1CC1 [AT-9283] |  |  |  |  |  |  | pIC50 [15]: 7.52 |
| Cc1noc(C)c1-c1cnc(N)c(Oc2ccc(C(=O)Nc3ccccc3)cc2)n1 | 4.58 | 4.98 | 5.24 | 6.27 | 4.93 | 6.66 |  |
| Cn1cc(-c2cnc(N)c(Oc3ccc(C(=O)Nc4ccccc4)cc3)n2)cn1 | 4.75 | 4.91 | 5.04 | 6.79 | 4.94 | 6.66 |  |
| Cc1noc(C)c1-c1cnc(N)c(Oc2ccc(C(=O)Nc3ccc(Cl)cn3)cc2)n1 | 4.34 | 4.72 | 5.04 |  | 4.45 |  |  |
| Cc1noc(C)c1-c1cnc(N)c(Oc2ccc(C(=O)Nc3ncccc3Cl)cc2)n1 | 4.34 | 4.50 | 4.83 |  | 4.57 |  |  |

Now from value to molecule, other results behind:

| pIC50 [4] | pIC50 [6] | pIC50 [7] | pIC50 [8] | pIC50 [9] | pIC50 [14] | SMILES | also measured |
| --- | --- | --- | --- | --- | --- | --- | --- |
| 4.94 | 5.87 | 5.79 | 6.82 | 5.14 | 7.05 | Cc1noc(C)c1-c1cnc(N)c(Oc2ccc(C(=O)Nc3cccc(Cl)c3)cc2)n1 | Activity [1]: Dose-dependent effect; inhibition [2]: Dose-dependent effect; Activity [3]: Active; Activity [5]: Active; inhibition [10]: Dose-dependent effect; Activity [11]: 21%; Activity [12]: 30.1%; Activity [13]: 34.9% |
| 4.24 | 5.00 | 4.60 |  | 4.89 |  | Cc1noc(C)c1-c1cnc(N)c(Oc2ccc(C(=O)NC3CCCC3)cc2)n1 |  |
| < 4.00 | 4.37 | < 4.00 |  | < 4.00 |  | Cn1cc(-c2cnc(N)c(Sc3ccc(C(=O)Nc4ccc(Cl)cc4)cc3)n2)cn1 |  |
| 4.22 | 4.09 | < 4.00 |  | < 4.00 |  | Cc1noc(C)c1-c1cnc(N)c(Oc2ccc(C(=O)Nc3ccccc3Cl)cc2)n1 |  |
| 4.42 | 4.44 | 4.78 |  | 4.66 |  | Cn1cc(-c2cnc(N)c(Oc3ccc(C(=O)Nc4ncccc4Cl)cc3)n2)cn1 |  |
| 4.32 | 4.39 | 4.58 |  | < 4.00 |  | Cn1cc(-c2cnc(N)c(Oc3ccc(C(=O)Nc4cc(Cl)ccn4)cc3)n2)cn1 |  |
| < 4.00 | 4.42 | 4.31 |  | 4.34 |  | Cc1noc(C)c1-c1cnc(N)c(Sc2ccc(C(=O)Nc3ccc(Cl)cc3)cc2)n1 |  |
| 4.35 | 4.14 | 4.38 |  | 4.17 |  | Cn1cc(-c2cnc(N)c(Oc3ccc(C(=O)Nc4ccccc4Cl)cc3)n2)cn1 |  |
| 4.65 | 4.67 | 5.21 |  | 4.62 |  | Cn1cc(-c2cnc(N)c(Oc3ccc(C(=O)Nc4ccc(Cl)cn4)cc3)n2)cn1 |  |
| 4.81 | 5.65 | 5.72 | 6.59 | 4.84 | 6.34 | Cc1noc(C)c1-c1cnc(N)c(Oc2ccc(C(=O)Nc3ccc(Cl)cc3)cc2)n1 |  |
| 4.36 | 4.75 | < 4.00 |  | 4.36 |  | Cc1noc(C)c1-c1cnc(N)c(Oc2ccc(C(=O)NC3CC3)cc2)n1 |  |

From ChEMBL document CHEMBL4622832, “Synthesis, biological evaluation and molecular modeling study of 2-amino-3,5-disubstituted-pyrazines as Aurora kinases inhibitors” (Bioorg Med Chem, 2020)
